# MEKK3 PB1 HTS: modulators (inhibitors or enhancers) of MEK5 binding to human MEKK3 PB1 domain. AID 1529. bead-based flow cytometry, Alexa488-MEK5 binding to MEKK3; actives lie on both sides; 0 = blocked by unlabeled MEK5, 100 = vehicle. 1.4% of 290,000 active. binding response (% of control), % at 10 µM;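 active means binding response more than 3 SD above or below the average of its plate-row segment, actives on both sides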;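 further: Alexa488 bead fluorescence after subtracting the streptavidin-only scavenger bead signal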
# Target sequence (Q99759 whole entry, looked up, the tested form may be a part): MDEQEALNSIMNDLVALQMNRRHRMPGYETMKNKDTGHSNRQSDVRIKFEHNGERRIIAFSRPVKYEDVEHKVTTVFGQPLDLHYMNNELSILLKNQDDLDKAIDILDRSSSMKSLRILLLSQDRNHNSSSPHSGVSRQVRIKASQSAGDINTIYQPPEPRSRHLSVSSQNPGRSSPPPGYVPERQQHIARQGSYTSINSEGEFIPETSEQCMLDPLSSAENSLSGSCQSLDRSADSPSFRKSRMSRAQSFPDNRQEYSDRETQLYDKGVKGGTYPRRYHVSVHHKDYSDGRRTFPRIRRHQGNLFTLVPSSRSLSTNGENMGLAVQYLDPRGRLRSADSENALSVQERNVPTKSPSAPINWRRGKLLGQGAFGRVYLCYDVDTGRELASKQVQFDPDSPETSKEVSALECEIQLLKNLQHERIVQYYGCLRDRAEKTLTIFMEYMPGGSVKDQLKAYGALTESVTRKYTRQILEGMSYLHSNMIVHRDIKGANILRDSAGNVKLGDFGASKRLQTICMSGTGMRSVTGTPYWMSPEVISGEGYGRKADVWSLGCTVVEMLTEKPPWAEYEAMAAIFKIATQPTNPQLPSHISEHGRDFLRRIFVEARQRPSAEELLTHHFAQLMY
# MEKK2mut PB1 HTS: signal of MEK5 binding to mutant human MEKK2 PB1 domain | bead flow cytometry, Alexa488-MEK5 binding to MEKK2 mutant | percent response, % at 10 µM | 0.35% of 290,000 active | AID 1530; in the data active means percent response above about 24%, passing the limit was not always enough
# NS3 helicase inh: blocks Hepatitis C virus NS3 helicase unwinding. NS3 helicase DNA unwinding, Cy5 molecular beacon fluorescence. inhibition, % at 10.9 µM. 0.56% of 290,000 active. AID 1800;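 active means inhibition above the mean of all tested compounds plus 3 SD, set per campaign, cut at about 35% in these data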;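 further: 0% = DMSO wells and 100% = thioflavine S control wells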
#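 System: HCV NS3 helicase fragment; control set: DMSO and thioflavine S; technique: Cy5 fluorescence at 0 and 60 min, beacon hairpin quenching; reagent: beacon DNA duplex substrate plus ATP; replicates: singlicate; schedule: 1 h reaction at 25 °C, ATP-initiated; medium: MOPS buffer pH 6.5 with MgCl2, DTT, Tween20, BSA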
# DNA FID counter: fluorescent intercalator displacement, NS3 helicase counter-screen | inhibition, % at 7.9 µM | 0.17% of 290,000 active | AID 1845 | DNA fluorescent intercalator displacement, fluorescence; in the data active means inhibition above about 37%;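 further: 0% = vehicle and 100% = reference compound; higher means more ethidium bromide displaced from hairpin DNA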
# T cruzi repl: blocks replication of Trypanosoma cruzi; T. cruzi beta-gal in NIH3T3, luminescence, 90 h; inhibition, % (no concentration beside the values); 1.4% of 300,000 active;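 active means mean inhibition across valid replicates above about 55%, limit read from the data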;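 further: signal also drops with host cell toxicity which is not excluded here; 0% = plate median of DMSO wells and 100% = zero luminescence signal; higher percent means less beta-gal luminescence so fewer parasites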
#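 Assay system: NIH/3T3 host cells with β-galactosidase reporter T. cruzi; input: 5,000 host fibroblasts per well; compound: single 50 nL compound addition per well in DMSO; timing: ≥90 h infection period, 3 h prior cell attachment; measured by: GalScreen β-gal luminescence, detergent lysis, 60 min; evaluation: percent inhibition of parasite-derived β-gal signal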
# MEKK2wt PB1 HTS: raises or lowers MEK5 binding to wildtype human MEKK2 PB1 domain. Q9Y2U5. bead flow cytometry, Alexa488-MEK5 binding to MEKK2 WT; actives lie on both sides. binding response (% of control), % at 10 µM. 1.1% of 290,000 active; in the data active means binding response below about 67% or above about 130%
# MEKK2wt confirm: raises or lowers MEK5 binding to wildtype human MEKK2, retest. shares compounds with MEKK3 PB1 HTS. 2.4% of 5,900 active. bead flow cytometry, Alexa488-MEK5 binding to MEKK2 WT; actives lie on both sides. binding response (% of control), % at 10 µM; in the data active means binding response below about 16% or above about 210%; inactive means in between
# MEKK2mut-MEK5: signal of MEK5 binding to mutant human MEKK2, retest. shares compounds with MEKK3 PB1 HTS. AID 1893. 2% of 5,900 active. percent response, % at 10 µM. bead flow cytometry, Alexa488-MEK5 binding to MEKK2 mutant; in the data active means percent response mostly above about 71%, no sharp cut-off; inactive means mostly below about 38%;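 further: higher means compound restores mutant binding toward wildtype level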
# MEKK3-MEK5 inh: confirmation of inhibitors of MEK5 binding to human MEKK3. shares compounds with MEKK3 PB1 HTS. bead flow cytometry, Alexa488-MEK5 binding to MEKK3; active compounds read low. binding response (% of control), % at 10 µM. 1.8% of 5,900 active. AID 1894;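 active means binding response below 72% of control, or above a set upper limit, though filed actives all read lower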;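 further: 100% = DMSO only wells and 0% = binding blocked by excess unlabeled MEK5; lower values mean stronger disruption of MEK5 binding to MEKK3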
# The depositor's hits bear a star; ? = inconclusive; · = no result shown; [ ] = another dose, or the depositor's remark. Shown are actives, neighbours in structure and some others; about 4.1% of the full set was active somewhere.
SMILES,MEKK3 PB1 HTS,MEKK2mut PB1 HTS,NS3 helicase inh,DNA FID counter,T cruzi repl,MEKK2wt PB1 HTS,MEKK2wt confirm,MEKK2mut-MEK5,MEKK3-MEK5 inh
CCN(CCn1cccn1)C(=O)c1ccc2nc(Cc3ccc(OC)cc3)oc2c1,100,1,-3,-42,-1,97,·,·,·
CCOc1cc(CNC(C)(C)CO)cc(Br)c1OCc1ccc(Cl)cc1Cl,117,75*,-40,38*,51,262*,202,67,116
Nc1nc(Nc2ccccc2)n[nH]1,74*[inhibitor],8,0,0,-4,71,101,11,102
Cc1cc(C)cc(N(C(=O)C2CCCC2)C2C=CS(=O)(=O)C2)c1 (stereo unspecified),76*[inhibitor],-13,3,-27,-3,78,105,7,106
O=C(CCc1nnc(CCCCc2ccccc2)o1)NCCCc1cccnc1,66,-19,-28,-28,?,9.0*[inhibitor],102,4,106
CC12CC3(C)CC(C)(C1)CC(C(=O)Nc1nn[nH]n1)(C2)C3,81*[inhibitor],-14,16,-18,-4,87,91,-4,99
CN(C)c1ccc(C2N(c3ccc(Cl)cc3)C(=O)C3CCCN32)cc1 (stereo unspecified),78,-7,-7,0,3,84,·,·,·
O=C(N/N=C/c1cc(Cl)ccc1O)C(=O)Nc1ccccc1OC(F)(F)C(F)F,105,3,-2,-5,·,98,·,·,·
Cc1cc(C)nc(NNC(=O)c2ccccc2O)n1,129*,1,-13,0,-11,111,104,3,103
C/C(=N/NC(=O)c1ccoc1C)c1ccc(N2CCOCC2)cc1,131*,1,0,-4,1,104,100,-6,101
COc1ccc(Nc2nc(N3CCN(S(C)(=O)=O)CC3)nc3ccccc23)c(OC)c1,103,1,-15,0,9,104,·,·,·
COC(=O)c1c(NC(=O)CN2CCN(C(=O)c3ccco3)CC2)c2c(C)cccc2n1C,122*,18,4,-27,-10,120,95,-3,101
Cc1c(CCC(=O)N[C@@H](C)C(=O)O)c(=O)oc2cc3occ(-c4ccccc4)c3cc12,110,11,11,-14,-6,109,·,·,·
CC(=O)c1ccc(OCCOc2ccc(C#N)cc2)cc1,130*,24,-1,-9,-7,127,102,6,104
CN(C)C1C(=O)c2ccccc2C1=O,104,3,2,-3,-2,95,·,·,·
CN(C)S(=O)(=O)c1ccc(N2CCCC2)c(C(=O)NCC2COc3ccccc3O2)c1 (stereo unspecified),·,·,·,·,2,·,·,·,·
CCCCn1c(N)c(N(CCOC)C(=O)c2ccc(-c3ccc(C(C)=O)cc3)o2)c(=O)[nH]c1=O,·,·,·,·,-12,·,·,·,·
C=C1CCN([C@@H](CC(C)C)C(=O)NCc2ccccc2)S(=O)(=O)c2ccccc21,103,2,·,·,10,105,·,·,·
CC1CN(C(=O)c2cc3ccccc3oc2=O)CC(C)O1 (stereo unspecified),82*[inhibitor],-8,4,1,-13,96,101,-2,99
Cc1ccc(CNC(=O)C(=O)NCC(c2ccco2)N2CCOCC2)cc1 (stereo unspecified),129*,0,-3,-16,-3,102,103,-3,98
Cc1ccc(-c2cc(C(=O)NCCCN3CCOCC3)c3ccccc3n2)cc1,·,·,·,·,-16,·,·,·,·
O=C(Cn1cnc2ccccc21)N/N=C/c1cccs1,129*,2,-11,-5,-12,100,105,-2,103
Cc1cc(CN(C)C(=O)c2ccc(OC3CCN(CCc4ccccc4)CC3)cc2)on1,102,10,-4,5,4,113,·,·,·
Fc1ccc(NC(=S)Nc2ccc(Cl)cc2)cc1,141*,5,0,0,-49,129,99,-5,97
Cc1sc2nc(CN3CCC(C)CC3)nc(Cl)c2c1C,161*,6,8,0,-5,111,97,-3,95
SMILES,MEKK3 PB1 HTS,MEKK2mut PB1 HTS,NS3 helicase inh,DNA FID counter,T cruzi repl,MEKK2wt PB1 HTS,MEKK2wt confirm,MEKK2mut-MEK5,MEKK3-MEK5 inh
CC(NS(=O)(=O)c1ccccc1Cl)C1CC2CCC1C2 (stereo unspecified),102,1,0,-28,11,100,·,·,·
Cc1cccc(Cn2cc(/C=C/[N+](=O)[O-])c3ccccc32)c1,86,-11,4,0,39,57*[inhibitor],90,-7,100
CCCN1C(=O)/C(=C/C=C2\N(CC)c3ccccc3C2(C)C)SC1=S,68*[inhibitor],151*,-2,-2,37,134,71,-14,90
CC(=O)N1c2ccc(S(=O)(=O)N3CCCCC3)cc2CC1C(=O)Nc1ccc(F)cc1C (stereo unspecified),105,0,0,-34,-7,106,·,·,·
Cc1cc(Cl)ccc1NNC(=O)c1cccs1,77,-29,13,2,-3,78,·,·,·
Cc1ccc(CNC(=O)CN(C(=O)C2(C)CC(=O)N=C3C=CC=CN32)c2cccc(C)c2C)cc1 (stereo unspecified),100,-4,-3,-31,11,98,·,·,·
CCCC1=Nc2cc(C(=O)N3CCC(C(=O)OCC)CC3)ccc2Sc2ccccc21,99,2,-9,-56,24,100,·,·,·
Cc1cc(NS(C)(=O)=O)c(=O)n(Cc2cccc(F)c2)c1,98,8,-1,-2,1,20*[inhibitor],102,-1,102
CC1(C)CC(=O)C2=C(C1)OC(N)=C(C#N)C2c1cc2c(cc1[N+](=O)[O-])OCO2 (stereo unspecified),94,-2,-2,-7,9,94,·,·,·
COC(=O)c1[nH]c2cc(OC)ccc2c1N,18*[inhibitor],-43,-9,-2,10,30*[inhibitor],109,7,102

# Screening data as filed in PubChem BioAssay.
